# Like-named read-outs stand apart in the source and are kept apart here.
# Experiments:
# [1] = target: T1, heteromeric CNGA3+CNGB3 channels (Homo sapiens, UniProt Q16281+Q9NQW8); assay: Inside-out patch clamp, heteromeric CNGA3+CNGB3; assay type: biochemical; settings: for EC50: read-out: K1/2 cGMP
# T1 sequence (Q16281 1-694): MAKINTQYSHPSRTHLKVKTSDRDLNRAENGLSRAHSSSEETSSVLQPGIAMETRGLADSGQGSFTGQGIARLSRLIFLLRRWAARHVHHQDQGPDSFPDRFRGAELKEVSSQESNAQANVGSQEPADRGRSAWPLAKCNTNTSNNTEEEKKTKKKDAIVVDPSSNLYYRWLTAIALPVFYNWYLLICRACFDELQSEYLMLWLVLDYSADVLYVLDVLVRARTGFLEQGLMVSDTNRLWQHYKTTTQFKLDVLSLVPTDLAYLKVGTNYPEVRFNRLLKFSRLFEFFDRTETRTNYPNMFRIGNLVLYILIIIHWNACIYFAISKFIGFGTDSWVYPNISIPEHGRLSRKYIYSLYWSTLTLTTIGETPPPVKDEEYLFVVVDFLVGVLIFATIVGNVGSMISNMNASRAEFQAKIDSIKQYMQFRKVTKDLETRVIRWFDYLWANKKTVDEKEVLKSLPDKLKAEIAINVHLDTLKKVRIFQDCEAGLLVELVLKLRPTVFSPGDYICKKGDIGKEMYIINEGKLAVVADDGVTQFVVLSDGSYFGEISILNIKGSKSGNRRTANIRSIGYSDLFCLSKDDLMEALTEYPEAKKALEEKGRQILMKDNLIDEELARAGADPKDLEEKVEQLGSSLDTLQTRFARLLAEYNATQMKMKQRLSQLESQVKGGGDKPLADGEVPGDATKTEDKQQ
# T1 sequence (Q9NQW8 1-809): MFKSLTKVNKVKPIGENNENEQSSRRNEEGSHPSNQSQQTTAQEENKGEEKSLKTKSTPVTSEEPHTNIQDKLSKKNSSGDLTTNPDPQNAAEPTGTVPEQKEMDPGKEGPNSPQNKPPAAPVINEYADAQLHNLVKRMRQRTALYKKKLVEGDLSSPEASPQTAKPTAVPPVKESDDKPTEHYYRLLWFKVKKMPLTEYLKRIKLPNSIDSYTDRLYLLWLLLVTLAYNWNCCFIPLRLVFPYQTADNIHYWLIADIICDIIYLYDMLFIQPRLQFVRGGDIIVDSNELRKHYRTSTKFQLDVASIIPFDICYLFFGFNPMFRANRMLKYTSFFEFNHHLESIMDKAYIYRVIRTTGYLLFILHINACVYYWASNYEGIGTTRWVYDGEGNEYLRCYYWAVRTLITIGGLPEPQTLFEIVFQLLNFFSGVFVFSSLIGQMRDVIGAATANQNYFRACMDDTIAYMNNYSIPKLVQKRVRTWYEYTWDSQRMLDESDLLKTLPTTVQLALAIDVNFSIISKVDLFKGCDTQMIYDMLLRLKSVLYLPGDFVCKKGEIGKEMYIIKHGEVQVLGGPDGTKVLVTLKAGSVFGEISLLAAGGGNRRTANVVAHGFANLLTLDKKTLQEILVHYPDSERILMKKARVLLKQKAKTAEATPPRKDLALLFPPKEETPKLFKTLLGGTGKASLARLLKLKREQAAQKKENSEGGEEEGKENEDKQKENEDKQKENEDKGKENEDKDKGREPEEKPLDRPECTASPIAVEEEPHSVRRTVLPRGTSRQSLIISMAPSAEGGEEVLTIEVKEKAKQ
# [2] = target: CNGA3 N2R-A, 613X channels (Homo sapiens, UniProt Q16281, R101A/R103A); assay: Inside-out patch clamp, CNGA3 N2R-A, 613X; assay type: biochemical
# CNGA3 D609K channels = CNGA3 D609K channels (Homo sapiens, UniProt Q16281, D609K); assay: Inside-out patch clamp, CNGA3 D609K; assay type: biochemical; settings: estimated using tetracaine block
# [3] = target: T2, CNGA3 675X homomeric channels (Homo sapiens, UniProt Q16281); assay: Inside-out patch clamp, CNGA3 675X; assay type: biochemical
# T2 sequence (Q16281 1-674 limits assumed): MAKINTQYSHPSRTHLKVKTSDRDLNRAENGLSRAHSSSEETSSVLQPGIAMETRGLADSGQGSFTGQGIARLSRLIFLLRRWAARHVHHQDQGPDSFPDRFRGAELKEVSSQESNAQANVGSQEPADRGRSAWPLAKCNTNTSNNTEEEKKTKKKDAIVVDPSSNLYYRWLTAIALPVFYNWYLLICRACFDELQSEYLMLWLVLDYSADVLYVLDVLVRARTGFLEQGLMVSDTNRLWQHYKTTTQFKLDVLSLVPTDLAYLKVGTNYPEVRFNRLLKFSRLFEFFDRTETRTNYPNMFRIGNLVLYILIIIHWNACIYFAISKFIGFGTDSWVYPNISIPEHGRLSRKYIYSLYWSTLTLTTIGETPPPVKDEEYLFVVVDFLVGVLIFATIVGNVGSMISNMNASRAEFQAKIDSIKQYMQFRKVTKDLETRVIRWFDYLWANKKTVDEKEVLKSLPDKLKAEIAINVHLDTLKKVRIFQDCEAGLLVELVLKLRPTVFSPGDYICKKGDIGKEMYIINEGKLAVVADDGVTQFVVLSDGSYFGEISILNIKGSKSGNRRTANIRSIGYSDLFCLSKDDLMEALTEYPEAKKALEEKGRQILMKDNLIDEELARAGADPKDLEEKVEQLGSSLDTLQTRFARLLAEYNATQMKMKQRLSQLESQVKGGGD
# GST fusion A3N7R-A = GST fusion A3N7R-A (Homo sapiens, UniProt Q16281, R101A/R103A/R72A/R75A/R81A/R82A/R86A); assay: In vitro PIP3-agarose bead pull-down, A3N7R-A; assay type: binding; settings: PIP3-agarose beads, anti-GST immunoblot; compared with A3N
# Method in brief: (§1)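 Recombinant GST fusions of channel fragments expressed in E. coli and purified; soluble fraction kept after 20,000 g, 4°C, 30 min. Protein (2 µg/ml) rocked with PIP3- or control agarose beads, 2 h, 4°C, in 10 mM Hepes pH 7.4, 50 mM NaCl, 2 mM EDTA, 0.25% Triton X-100, 0.25% NP-40. Five washes, elution in sample buffer, reducing SDS gel, anti-GST (1:2,000, overnight) immunoblot, chemiluminescence; […].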
# GST fusion A3C-635X = GST fusion A3C-635X (Homo sapiens, UniProt Q16281); assay: In vitro PIP3-agarose bead pull-down, A3C-635X; assay type: binding; settings: PIP3-agarose beads, anti-GST immunoblot; compared with A3C
# Method in brief: as §1
# CNGA1 homomeric channels = CNGA1 homomeric channels (Bos taurus, UniProt Q00194); assay: Inside-out patch clamp, homomeric CNGA1; assay type: biochemical, bovine; settings: PIP3 or PIP2 application
# [4] = representative patch, before PIP2
# [5] = representative patch, before PIP3
# [6] = read-out: K1/2 cGMP, +80 mV, no PIPn
# [7] = mean, after 1 µM PIP3 or 10 µM PIP2
# [8] = representative patch, after PIP3 or PIP2
# CNGA3 N2R-A, 613X channels, sequence (Q16281 1-612 R101A/R103A limits assumed): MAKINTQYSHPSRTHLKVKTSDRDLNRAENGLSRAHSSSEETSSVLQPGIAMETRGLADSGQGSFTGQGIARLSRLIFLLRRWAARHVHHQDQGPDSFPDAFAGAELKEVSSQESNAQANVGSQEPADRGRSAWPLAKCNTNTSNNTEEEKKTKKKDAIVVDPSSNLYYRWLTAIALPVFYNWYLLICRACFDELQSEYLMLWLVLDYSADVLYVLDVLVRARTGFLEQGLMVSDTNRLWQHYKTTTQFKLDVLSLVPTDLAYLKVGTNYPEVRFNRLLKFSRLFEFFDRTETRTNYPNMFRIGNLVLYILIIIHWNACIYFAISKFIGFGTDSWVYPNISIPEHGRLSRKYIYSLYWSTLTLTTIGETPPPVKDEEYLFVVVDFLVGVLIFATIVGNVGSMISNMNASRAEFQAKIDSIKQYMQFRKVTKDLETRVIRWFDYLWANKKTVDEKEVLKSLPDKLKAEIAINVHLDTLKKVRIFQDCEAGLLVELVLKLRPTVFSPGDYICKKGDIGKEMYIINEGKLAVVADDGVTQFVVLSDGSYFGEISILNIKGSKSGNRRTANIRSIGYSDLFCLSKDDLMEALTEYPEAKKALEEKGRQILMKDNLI
# GST fusion A3N7R-A, sequence (Q16281 1-164 R72A/R75A/R81A/R82A/R86A/R101A/R103A): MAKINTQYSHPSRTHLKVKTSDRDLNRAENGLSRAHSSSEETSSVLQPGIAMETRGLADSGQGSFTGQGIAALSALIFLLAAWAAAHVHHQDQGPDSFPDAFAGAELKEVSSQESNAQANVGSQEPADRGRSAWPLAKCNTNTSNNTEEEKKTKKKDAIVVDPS
# CNGA1 homomeric channels, sequence (Q00194 whole entry): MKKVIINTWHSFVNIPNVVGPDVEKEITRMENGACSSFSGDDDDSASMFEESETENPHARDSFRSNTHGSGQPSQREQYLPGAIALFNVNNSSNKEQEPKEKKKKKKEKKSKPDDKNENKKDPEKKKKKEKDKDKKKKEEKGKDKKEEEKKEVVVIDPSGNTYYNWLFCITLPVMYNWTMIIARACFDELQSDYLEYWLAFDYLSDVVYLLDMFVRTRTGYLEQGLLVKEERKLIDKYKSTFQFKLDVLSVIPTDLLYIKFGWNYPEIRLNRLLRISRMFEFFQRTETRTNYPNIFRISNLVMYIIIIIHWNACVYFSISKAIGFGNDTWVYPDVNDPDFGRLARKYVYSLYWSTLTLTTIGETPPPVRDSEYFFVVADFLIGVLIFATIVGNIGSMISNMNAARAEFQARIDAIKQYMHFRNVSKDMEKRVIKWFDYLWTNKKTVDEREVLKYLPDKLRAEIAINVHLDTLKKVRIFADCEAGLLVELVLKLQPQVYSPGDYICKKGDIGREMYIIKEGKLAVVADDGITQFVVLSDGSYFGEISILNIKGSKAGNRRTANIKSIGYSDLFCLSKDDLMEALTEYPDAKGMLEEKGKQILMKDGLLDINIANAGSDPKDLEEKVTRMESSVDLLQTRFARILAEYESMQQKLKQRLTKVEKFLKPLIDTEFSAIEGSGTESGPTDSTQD
# CNGA3 D609K channels, sequence (Q16281 whole entry D609K): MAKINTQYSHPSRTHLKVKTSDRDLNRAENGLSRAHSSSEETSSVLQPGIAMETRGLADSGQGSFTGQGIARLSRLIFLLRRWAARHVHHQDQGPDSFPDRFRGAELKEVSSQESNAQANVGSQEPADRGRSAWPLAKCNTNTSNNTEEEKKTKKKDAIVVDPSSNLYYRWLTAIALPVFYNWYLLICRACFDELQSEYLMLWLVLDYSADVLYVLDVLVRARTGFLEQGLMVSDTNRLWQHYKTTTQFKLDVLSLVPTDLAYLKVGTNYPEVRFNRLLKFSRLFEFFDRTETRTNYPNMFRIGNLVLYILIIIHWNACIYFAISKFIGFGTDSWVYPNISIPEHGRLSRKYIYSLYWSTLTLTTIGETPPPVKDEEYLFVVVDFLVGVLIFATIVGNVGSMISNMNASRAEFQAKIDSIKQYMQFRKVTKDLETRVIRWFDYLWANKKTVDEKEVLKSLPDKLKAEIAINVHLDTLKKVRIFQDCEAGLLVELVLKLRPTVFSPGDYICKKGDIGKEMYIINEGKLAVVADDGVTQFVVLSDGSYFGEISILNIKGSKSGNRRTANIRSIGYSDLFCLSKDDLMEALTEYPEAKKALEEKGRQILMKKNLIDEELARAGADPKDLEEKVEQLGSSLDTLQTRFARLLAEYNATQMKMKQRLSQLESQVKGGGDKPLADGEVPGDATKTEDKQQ
compound,measurement,setting,value
"Nc1nc2c(ncn2[C@@H]2O[C@@H]3COP(=O)(O)O[C@H]3[C@H]2O)c(=O)[nH]1 [cGMP, cyclic guanosine monophosphate]",Hill coefficient h,"[1]; mean, before PIPn",1.9
same,EC50,"[1]; mean, before PIPn",13.5 ± 0.6 µM
same,EC50,[1]; [4],12.8 µM
same,EC50,[1]; [5],16.1 µM
same,Hill coefficient h,[1]; [4],1.8
same,Hill coefficient h,[1]; [5],2.05
same,Hill coefficient,[2]; cGMP activation,1.68 ± 0.03 (4)
same,EC50,[2]; [6],16.1 ± 0.59 µM
same,Po max cGMP,CNGA3 D609K channels,0.78 ± 0.01
same,Hill coefficient,[3]; cGMP activation,1.88 ± 0.05 (4)
same,EC50,[3]; [6],9.22 ± 0.55 µM
"phosphatidylinositol (3,4,5)-trisphosphate [PIP3]",in vitro PIP3 binding,GST fusion A3N7R-A,attenuated binding to PIP3 beads
same,fold shift of K1/2 cGMP to higher concentration,[1]; 1 µM PIP3,~1.5 fold
same,effect on currents elicited by 5 µM cGMP,[1]; 1 µM PIP3 or 10 µM PIP2,attenuated the currents
same,Imax cAMP/cGMP after phosphoinositide,[1]; after PIP2 or PIP3 application,0.30 ± 0.03
same,Hill coefficient h after phosphoinositide,[1]; [7],1.6
same,K1/2 cGMP after phosphoinositide,[1]; [7],20.8 ± 1.4 µM
same,Hill coefficient h after phosphoinositide,[1]; [8],2.0
same,K1/2 cGMP after phosphoinositide,[1]; [8],26.5 µM
same,Imax cGMP compared with initial values,"[1]; saturating cGMP, after 1 µM PIP3 or 10 µM PIP2",95.4 ± 2.8%
same,in vitro PIP3 binding,GST fusion A3C-635X,attenuated binding to PIP3 beads
same,effect on relative cAMP efficacy,CNGA1 homomeric channels,decreased relative cAMP efficacy
same,PIP3-induced change in cAMP efficacy,[3]; 1 µM PIP3,preserved the PIP3-induced change in cAMP efficacy

# — article PMC3607822 (The Journal of General Physiology, 2013)
